# Bioassay records as filed in PubChem BioAssay.
# Only some compounds are listed: those with a hit (about 3.3% of all), similar ones and a draw of the others.
# 5HT1a ag: human 5-HT1a receptor agonists, primary screen, cell-based, CHO, Ga15 NFAT-bla reporter | actives 0.56% (n = 65,000) | CHO 5-HT1a Ga15 NFAT-bla reporter, FRET ratio; 0% basal, 100% maximal reference agonist | AID 567, 2006 | activation, % at 10 µM | 5-hydroxytryptamine receptor 1A (Homo sapiens), P08908;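 active = activation above the screen-wide mean activation plus 3 SD, cut at about 19% in these data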
# Jurkat viability: cytotoxicity toward Jurkat T cells, primary screen, cytotoxicity control, cell-based, Jurkat E6.1, 60K MLSMR library; inhibition, % at 4 µM; actives 1.2% (n = 56,000); Jurkat E6.1 viability, ATP luminescence, 48 h;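 active = inhibition above the mean inhibition of all tested compounds plus 3 SD, cut at about 28% in these data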
# 5HT1E antag: 5-HT1E receptor antagonists, primary screen, cell-based, HTS. CHO 5-HT1E Ga15 NFAT-bla reporter, FRET, antagonist. actives 0.99% (n = 65,000). 5-hydroxytryptamine receptor 1E (Homo sapiens), P28566. inhibition, % at 6 µM;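 active = inhibition above a set limit, the mean inhibition across every tested compound plus 3 SD, cut at about 29% in these data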;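 also: signal is the 460 over 535 nm emission ratio of beta-lactamase substrate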
# Target sequence (P28566 whole entry, looked up): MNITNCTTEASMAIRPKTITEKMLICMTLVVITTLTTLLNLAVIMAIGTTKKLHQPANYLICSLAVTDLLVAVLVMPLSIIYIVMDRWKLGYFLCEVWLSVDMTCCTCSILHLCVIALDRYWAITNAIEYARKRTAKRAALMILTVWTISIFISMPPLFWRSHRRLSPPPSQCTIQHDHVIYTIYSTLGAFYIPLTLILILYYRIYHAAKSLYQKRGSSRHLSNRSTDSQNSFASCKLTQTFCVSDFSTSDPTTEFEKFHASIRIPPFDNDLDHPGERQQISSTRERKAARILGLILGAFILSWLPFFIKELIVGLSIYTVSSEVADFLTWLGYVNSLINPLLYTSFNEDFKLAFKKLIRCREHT
# HEK293 NFkB inh: inhibitors of PMA/ionomycin-induced NF-kB reporter, primary screen, antigen receptor NF-kB inhibitor project, cell-based, HEK-293 luciferase reporter, luminescence; HEK-293 NF-kB luciferase reporter; inhibition, % at 3 µM; actives 0.21% (n = 62,000); AID 465, 2006;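 active = inhibition above the mean of all tested compounds plus 3 SD, cut at about 40% in these data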
#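 System: NF-kB luciferase reporter HEK-293 cells | Replication: Single test | Control set: DMSO vs reference inhibitor | Evaluation: % inhibition | Schedule: 1 h pretreatment, 16 h stimulation, 37 °C | Probe or stimulus: PMA with ionomycin | Compound dosing: One dose, 3 µM | Detection: Luciferase luminescence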
# HTR1E agonist: 5-HT1E receptor agonists, primary screen, cell-based, HTS; 5-hydroxytryptamine receptor 1E (Homo sapiens), P28566; CHO 5-HT1E Ga15 NFAT-bla reporter, FRET; 0% DMSO wells, 100% control agonist wells; actives 0.69% (n = 65,000); activation, % at 6 µM;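 active = activation above a set limit, the screen-wide mean activation plus 3 SD, cut at about 8.5% in these data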
# 5-HT1A blocker: human 5-HT1a receptor antagonists, primary screen, cell-based, CHO, Ga15 NFAT-bla reporter; CHO 5-HT1a Ga15 NFAT-bla reporter, antagonist mode; inhibition, % at 10 µM; actives 0.68% (n = 62,000); AID 612, 2007;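 active = inhibition above the mean of all tested compounds plus 3 SD, cut at about 43% in these data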;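 also: receptor stimulated by 5-CT agonist at 100 nM near EC80; beta-lactamase reporter measured by ratiometric fluorescence of a cleavable substrate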
# A number is an active result; – = inactive; · = no result shown.
SMILES,5HT1a ag,Jurkat viability,5HT1E antag,HEK293 NFkB inh,HTR1E agonist,5-HT1A blocker
CCOc1ccc(N(CC(=O)O)S(=O)(=O)c2ccc(F)cc2)cc1,74.0,–,–,–,–,–
COc1ccc(CCN2CC(C#N)=C3c4cc(OC)c(OC)cc4CCN3C2)cc1OC,–,–,38,–,–,–
CCOc1cc(S(=O)(=O)NCc2ccco2)c(OCC)cc1-n1cnnn1,–,–,–,–,–,–
CCOc1ccccc1N1CCN(Cc2cccc(OC)c2OC)CC1,–,–,–,–,–,58
Cc1nnc2sc(-c3cc4ccccc4o3)nn12,–,–,–,–,–,–
CCN(CC)C(=O)Cn1nc(-c2ccccc2O)nc1SCC(=O)Nc1ccc(OC)cc1,–,–,–,–,–,–
Cc1csc(=O)n1CCC(=O)O,–,–,–,–,–,–
CCOC(=O)CC(/C(C)=N\O)c1ccccc1 (configuration not stated),–,–,–,–,40,–
CCCOc1ccccc1C1CC(=O)NC(C)=C1C(=O)OCC(C)C (configuration not stated),–,–,–,–,–,–
Cc1nc(SCCO)c2oc3ccccc3c2n1,–,–,–,–,–,–
CCn1ncc(C2=NOC(C(=O)Nc3c(C)nn(Cc4ccc(F)cc4)c3C)C2)c1C (configuration not stated),–,–,–,–,–,–
CCCCn1c(CN2CCN(c3ccccc3)CC2)nc2c1c(=O)n(C)c(=O)n2C,–,38,–,–,–,–
COc1ccc(-n2c(NC(=O)c3ccco3)c(C#N)c3nc4ccccc4nc32)cc1,22,–,–,–,–,–
COc1ccc(OC)c(S(=O)(=O)Nc2ccc(O)c(Sc3ncn[nH]3)c2)c1,–,–,–,–,–,–
Cc1sc2ncnc(NCCCn3ccnc3)c2c1C,–,–,–,–,–,–
CCCn1c(SCC(=O)c2cc(OC)ccc2OC)nnc1C(C)C,–,–,–,–,–,–
COc1ccc(CC(C)N2CCN(Cc3ccccc3)CC2)c(OC)c1 (configuration not stated),–,–,–,–,–,92
Cc1c(Cc2ccccc2)c(=O)oc2c(CN(C)C)c(O)c(Cl)cc12,20.1,–,–,–,–,–
Cc1noc(C)c1CSc1nc2ccccc2n1CCc1ccccc1,–,–,–,–,–,–
Cc1nn(-c2ccccc2)c2sc(C(=O)O)cc12,–,·,–,–,–,–
COc1ccccc1-c1cc(C(=O)Nc2cccnc2)no1,–,72,–,–,–,–
CCOC(=O)c1oc2ccccc2c1CSc1nnnn1-c1ccc(C)cc1,–,–,–,–,–,–
Cc1cc(N2CCN(c3nc4ccccc4s3)CC2)n2ncnc2n1,–,83,–,–,–,–
Cc1occc1-c1nnc(SCC(=O)NC(=O)NC(C)C)n1N,–,–,–,–,–,–
Cc1nn(Cc2c(Cl)cccc2Cl)c(C)c1NC(=O)c1cc(C(C)C)on1,–,44.9,–,44.4,–,–
SMILES,5HT1a ag,Jurkat viability,5HT1E antag,HEK293 NFkB inh,HTR1E agonist,5-HT1A blocker
O=C(CSc1nc(-c2ccco2)cc(C(F)(F)F)n1)Nc1ccc2c(c1)OCO2,–,29,–,–,–,–
Cc1ccc(C(=O)C2CCN(CC(=O)Nc3ccc4c(c3)OCCO4)CC2)cc1,–,–,–,–,–,–
COc1ccccc1C(=O)N1CCc2ccccc21,–,–,–,–,20.4,–
COC(=O)CSc1ncnc2c1sc1nc(-c3ccco3)c3c(c12)CC(C)(C)OC3,–,·,–,·,–,·
COc1ccccc1N1CCN(C/C(O)=C(\C#N)c2nc(-c3ccccc3)cs2)CC1,–,–,–,–,10,–
CCOc1cc(S(=O)(=O)N2CCOCC2)ccc1F,–,–,–,–,–,–
CCOC(=O)C1CCN(C(=O)COc2ccc(S(=O)(=O)NC(C)C)cc2Cl)CC1,48,–,–,–,–,–
Cc1ccc(C(=O)C2CCN(CC(=O)Nc3ccc(N(C)C)cc3)CC2)cc1,–,–,–,–,12,–
CCCSc1nnc(Sc2nnnn2-c2ccccc2)s1,–,98,–,–,–,–
Cc1ccc(S(=O)(=O)N2C(=O)CCC2C(=O)NCc2ccco2)cc1 (configuration not stated),–,–,–,–,–,–
Cc1sc(NC(=O)c2ccco2)c(C(c2cccnc2)N2CCN(c3ccc(F)cc3)CC2)c1C (configuration not stated),–,35,–,–,–,–
Cc1nc2ccccc2c2oc(C(=O)NCc3ccc4c(c3)OCO4)cc12,–,–,–,–,–,–
N=c1ccn(Cc2ccc(Cl)c(Cl)c2)cc1,–,30,–,–,–,–
COc1ccc2cc(C(=O)NCc3ccco3)c(=Nc3ccc(C(=O)O)cc3)oc2c1,–,–,–,47.5,–,–
COc1cc(S(=O)(=O)N2CCN(c3ccccc3F)CC2)ccc1Cl,21,–,–,–,–,–
CCOC(=O)NC(Nc1cc(C)ccn1)(C(F)(F)F)C(F)(F)F,–,–,–,–,–,–
